A selection: hits, their analogues and other compounds. The true share with any hit is near 6.7%.
PREPL inhibitor = inhibitors of human prolyl oligopeptidase-like enzyme PREPL | Q4J6C6 | AID 2751 | recombinant PREPL, fluorescence polarization activity-based probe | inhibition, % at 5.96 µM | 0.68% of 320,000 active
CHOP inhibitor = blocks CHOP induction under ER stress | inhibition, % at 10 µM | AID 2732 | 3.8% of 220,000 active | CHO-K1 CHOP-promoter luciferase, tunicamycin-induced, 15-18 h;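 active means compounds that reduced the stress-induced luciferase reporter signal by more than about 70% of percent inhibition, limit read from the data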
T cruzi repl = T. cruzi replication inhibition; inhibition, % (test concentration not listed); 1.4% of 300,000 active; T. cruzi beta-gal in NIH3T3, luminescence, 90 h;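 active means mean inhibition across valid replicates above about 55%, limit read from the data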;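 further: signal also drops with host cell toxicity which is not excluded here; higher percent means less beta-gal luminescence so fewer parasites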
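Assay system: NIH/3T3 host cells with β-galactosidase reporter T. cruzi; input: 5,000 host fibroblasts per well; compound: single 50 nL compound addition per well in DMSO; timing: ≥90 h infection period, 3 h prior cell attachment; measured by: GalScreen β-gal luminescence, detergent lysis, 60 min; evaluation: percent inhibition of parasite-derived β-gal signal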
GRIN3A LBD mod = NR3A (human) ligand-binding domain modulation. NR3A LBD differential scanning fluorimetry, Tm shift; 0% = protein alone, 100% = glycine-bound protein. Tm shift relative to glycine control, % at 25 µM. 2.5% of 340,000 active;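 active means melting temperature shift of at least 10% of the positive control shift, at one fixed dose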
CSC inhib = cancer stem cell inhibition | cancer stem cell-like cells viability, luminescence | inhibition, % at 7.5 µM | 1.1% of 300,000 active | AID 2717; in the data active means inhibition above about 75%; tested in HMLE shEcad cells
Beta apoptosis = blocks beta cell apoptosis; INS-1E cytokine-induced death, ATP luminescence, 48 h; percent of positive-control rescue, neutral wells zero; 0.8% of 300,000 active; protection from apoptosis, % (no concentration beside the values); AID 435005;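 active means Every replicate reaches about 75%, or at least half do and their mean reaches it too, limit read from the data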;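 further: higher means more ATP so stronger rescue from cytokine killing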
PREPL inh cf = confirmation of human PREPL enzyme inhibitors | shares compounds with PREPL inhibitor | recombinant PREPL, fluorescence polarization activity probe | inhibition, % at 5.96 µM | 67% of 2,000 active | AID 2803
Of the large screens only hits and unclear results are named; the others gave an inactive call (follow-up assays come after a bar, where shown). Unless noted, no stated cut-off is given here; in the data, active means inhibition above about 43%; inactive means the rest.

COc1cc(/C=C/C(=O)c2cccc([N+](=O)[O-])c2)cc(OC)c1OC	none
Cc1c([N+](=O)[O-])cc(C(=O)Nc2ccc3ncccc3c2)cc1[N+](=O)[O-]	none (no result: CHOP inhibitor)
Cc1ccc2c(c1)c1c(n2CC(O)CNC2CCCCC2)CCCC1 (centres undefined)	PREPL inhibitor 50, CHOP inhibitor 94, CSC inhib 77 | PREPL inh cf 46
COc1ccc(OC)c2c1cc(C(=O)N[C@@H](C)C(=O)N[C@@H](C(=O)O)c1ccccc1)n2C	none (no result: CHOP inhibitor)
CC(=O)[C@]1(O)Cc2c(O)c3c(c(O)c2[C@@H](O[C@H]2C[C@H](N)[C@H](O)[C@H](C)O2)C1)C(=O)c1ccccc1C3=O	PREPL inhibitor 66, T cruzi repl 55, CSC inhib 86 | PREPL inh cf 85
COc1ccc(NCc2nn(CC(=O)c3ccc(Br)cc3)c3[n+]2CCCCC3)cc1	PREPL inhibitor 51 | PREPL inh cf 55
CN(C)c1ccc(NC(=O)Cn2cc3c(n2)CCCC3)cc1	PREPL inhibitor 69 | PREPL inh cf 69
CC(C)NC(=O)c1sc(=S)n2c1[nH]c(=O)c1ccc(C(=O)NCCc3ccc(Cl)cc3)cc12	PREPL inhibitor 70 (no result: CHOP inhibitor) | PREPL inh cf 80
CCCN(CCC)C(=O)CSc1nc2n[nH]c(C)c2c(=N)n1-c1ccc(OCC)cc1	PREPL inhibitor 55 (no result: T cruzi repl) | PREPL inh cf inactive
Cc1nnc(SCC(=O)Nc2cc(Cl)ccc2Cl)n1CC1CCCO1 (centres undefined)	none (no result: CHOP inhibitor)
Cc1ccc(CNc2ccc3c(c2)ncn3C(C)(C)C)cc1	PREPL inhibitor 49 | PREPL inh cf 46
COc1nccnc1NS(=O)(=O)c1ccc(N=Cc2c(C)[nH]n(-c3ccc(C)c(C)c3)c2=O)cc1	none (no result: Beta apoptosis)
CN1C(=O)CSC1=S	none (no result: CHOP inhibitor)
O=C1Nc2ccccc2S/C1=C\C(=O)N1CCCC1	none (no result: GRIN3A LBD mod)
COc1ccc(NC(=O)/C(N=Nc2ccc(Cl)c(S(=O)(=O)Nc3ccc(Cl)cc3)c2)=C(\C)O)cc1	none (no result: CHOP inhibitor, T cruzi repl)
O=C1NC(=O)/C(=C/c2cc3c(cc2Br)OCO3)S1	none (no result: CHOP inhibitor)
COc1ccc(CN2C(=O)c3cccc4cccc2c34)cc1F	none (no result: CHOP inhibitor)
COc1ccccc1NS(=O)(=O)c1ccc2ccccc2c1	none (no result: CHOP inhibitor)
CC1CCCCC1NC(=S)Nc1ccc(SC(F)F)cc1 (centres undefined)	none
CC[C@]12C(=O)N(C)C[C@H]([C@@H]3C(=O)N(Cc4ccccc4)C(=O)[C@@H]31)N2C(=O)c1ccc(F)cc1	none (no result: PREPL inhibitor, CHOP inhibitor, T cruzi repl, CSC inhib, Beta apoptosis)
Cc1cc(O)ccc1N=Cc1c(C(F)(F)F)[nH][nH]c1=O	PREPL inhibitor 70 | PREPL inh cf inactive
CC(C)C1C2CCC(C2)C1N (centres undefined)	none (no result: PREPL inhibitor, T cruzi repl, GRIN3A LBD mod, CSC inhib, Beta apoptosis)
CCOC(=O)C1CCCN(C(=O)COc2ccc(S(=O)(=O)N(CC)c3ccccc3)cc2)C1 (centres undefined)	none
c1ccc(CCNc2nc(-c3ccccn3)nc3ccccc23)cc1	PREPL inhibitor 73, CHOP inhibitor 81, T cruzi repl 76, Beta apoptosis 96 | PREPL inh cf 77
Cc1cc(C)c(C)c(S(=O)(=O)Nc2ccccc2N2CCOCC2)c1C	none (no result: CHOP inhibitor, T cruzi repl)
CC1(C)CC(=O)C(C(=O)CCCCC(=O)C2C(=O)CC(C)(C)CC2=O)C(=O)C1	none
O=C(NCCc1ccccc1)c1ccc2c(=O)[nH]c3c(C(=O)NCC4CCCO4)sc(=S)n3c2c1 (centres undefined)	PREPL inhibitor 93 (no result: CHOP inhibitor, Beta apoptosis) | PREPL inh cf 90
CC[C@@H](C)[C@@H]1CN([C@@H](CN2CCC[C@H]2CN2C(N)=NC[C@H]2C(C)C)C(C)C)C(=N)N1CCc1ccc(Cl)c(Cl)c1	PREPL inhibitor 60 (no result: CHOP inhibitor, T cruzi repl, CSC inhib, Beta apoptosis) | PREPL inh cf 50
Cc1noc(C)c1S(=O)(=O)Nc1ccc2c(c1)C(=O)N([C@H](C)CO)C[C@H](C)[C@@H](CN(C)C(=O)Nc1ccc(C(F)(F)F)cc1)O2	PREPL inhibitor 54.8 (no result: CHOP inhibitor, T cruzi repl, CSC inhib, Beta apoptosis) | PREPL inh cf 50.1
CCOC(=O)c1ccc(NC(=O)CCc2nc(-c3ccc(C)cc3)no2)cc1	none
Cc1cccc(-n2nc([N+](=O)[O-])c(=NC3CCN(Cc4ccccc4)CC3)n2O)c1	none
COc1ccc(C)cc1NC(=O)Nc1cccc(C)c1	none
COC(=O)C1CCN(CCCOc2ccc(CN3CCN(c4ccc([N+](=O)[O-])cc4)CC3)cc2)CC1	PREPL inhibitor 52 | PREPL inh cf 44

High-throughput results from PubChem.
